In assay [1] the target is G protein-coupled receptor kinase 4 (Homo sapiens) (UniProt P32298). Nature of the assay: Inhibition of GRK4 at 1 uM in presence of 10 uM ATP by Select Screen kinase assay relative to untreated control. In outline: (§1)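 Single-concentration profiling at 1 μM against a panel of 220 purified kinases, run as an outsourced SelectScreen kinase profiling service. Activity is expressed as percent inhibition.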

The target in assay [2] is Serine/threonine-protein kinase Nek6 (Homo sapiens) (UniProt Q9HC98). The assay can be described thus: Inhibition of NEK6 at 1 uM in presence of 10 uM ATP by Select Screen kinase assay relative to untreated control. In outline: (§2)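 Commercial SelectScreen profiling panel of 220 purified kinases. Each kinase was tested at a single inhibitor concentration of 1 μM, and activity was expressed as percent inhibition.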
Chain of Serine/threonine-protein kinase Nek6 (Homo sapiens) (Q9HC98 whole entry): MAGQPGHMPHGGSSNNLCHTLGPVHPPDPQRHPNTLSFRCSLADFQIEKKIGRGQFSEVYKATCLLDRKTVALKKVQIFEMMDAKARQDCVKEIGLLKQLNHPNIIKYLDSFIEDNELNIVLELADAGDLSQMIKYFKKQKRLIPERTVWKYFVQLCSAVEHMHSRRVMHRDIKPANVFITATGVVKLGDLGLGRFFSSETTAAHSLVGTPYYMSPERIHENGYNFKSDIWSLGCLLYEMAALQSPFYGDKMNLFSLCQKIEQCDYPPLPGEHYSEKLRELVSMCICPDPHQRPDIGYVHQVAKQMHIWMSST

Assay [3] deals with T1, Tyrosine-protein kinase receptor TYRO3 (Homo sapiens) (UniProt Q06418).
T1 sequence (whole entry): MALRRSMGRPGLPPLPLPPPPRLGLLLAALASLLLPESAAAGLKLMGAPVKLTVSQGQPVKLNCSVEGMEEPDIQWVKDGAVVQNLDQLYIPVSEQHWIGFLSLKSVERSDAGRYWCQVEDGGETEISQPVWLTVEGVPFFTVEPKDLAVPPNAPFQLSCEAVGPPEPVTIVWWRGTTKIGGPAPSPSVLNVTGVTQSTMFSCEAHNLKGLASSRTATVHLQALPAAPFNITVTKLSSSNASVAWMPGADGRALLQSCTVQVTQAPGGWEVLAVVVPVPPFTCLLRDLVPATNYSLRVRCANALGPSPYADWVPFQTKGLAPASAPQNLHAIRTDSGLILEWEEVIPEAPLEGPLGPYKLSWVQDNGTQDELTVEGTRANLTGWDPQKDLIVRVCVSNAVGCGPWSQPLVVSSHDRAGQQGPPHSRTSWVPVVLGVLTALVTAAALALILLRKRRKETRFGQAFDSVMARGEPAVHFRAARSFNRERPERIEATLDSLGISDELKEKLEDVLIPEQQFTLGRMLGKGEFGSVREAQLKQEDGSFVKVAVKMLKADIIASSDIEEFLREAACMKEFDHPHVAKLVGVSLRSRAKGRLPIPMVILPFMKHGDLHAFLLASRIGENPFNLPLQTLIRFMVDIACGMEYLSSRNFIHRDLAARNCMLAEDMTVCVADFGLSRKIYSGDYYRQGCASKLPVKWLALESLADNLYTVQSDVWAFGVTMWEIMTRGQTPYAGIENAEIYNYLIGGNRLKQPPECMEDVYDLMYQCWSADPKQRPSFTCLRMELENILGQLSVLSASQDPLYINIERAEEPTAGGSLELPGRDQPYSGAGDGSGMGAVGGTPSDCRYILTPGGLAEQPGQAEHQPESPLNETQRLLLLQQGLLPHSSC
The assay can be described thus: Inhibition of TYRO3 at 1 uM in presence of 10 uM ATP by Select Screen kinase assay relative to untreated control. In a few lines: as §2

The target of assay [4] is Tyrosine-protein kinase HCK (Homo sapiens) (UniProt P08631). Nature of the assay: Inhibition of HCK at 1 uM in presence of 10 uM ATP by Select Screen kinase assay relative to untreated control. In outline:
as §1

Assay [5] concerns the target Vascular endothelial growth factor receptor 1 (Homo sapiens) (UniProt P17948). The assay can be described thus: Inhibition of FLT1 at 1 uM in presence of 100 uM ATP by Select Screen kinase assay relative to untreated control. In outline:
as §1

Assay [6] concerns the target T2, Serine/threonine-protein kinase Nek9 (Homo sapiens) (UniProt Q8TD19).
T2 sequence (whole entry): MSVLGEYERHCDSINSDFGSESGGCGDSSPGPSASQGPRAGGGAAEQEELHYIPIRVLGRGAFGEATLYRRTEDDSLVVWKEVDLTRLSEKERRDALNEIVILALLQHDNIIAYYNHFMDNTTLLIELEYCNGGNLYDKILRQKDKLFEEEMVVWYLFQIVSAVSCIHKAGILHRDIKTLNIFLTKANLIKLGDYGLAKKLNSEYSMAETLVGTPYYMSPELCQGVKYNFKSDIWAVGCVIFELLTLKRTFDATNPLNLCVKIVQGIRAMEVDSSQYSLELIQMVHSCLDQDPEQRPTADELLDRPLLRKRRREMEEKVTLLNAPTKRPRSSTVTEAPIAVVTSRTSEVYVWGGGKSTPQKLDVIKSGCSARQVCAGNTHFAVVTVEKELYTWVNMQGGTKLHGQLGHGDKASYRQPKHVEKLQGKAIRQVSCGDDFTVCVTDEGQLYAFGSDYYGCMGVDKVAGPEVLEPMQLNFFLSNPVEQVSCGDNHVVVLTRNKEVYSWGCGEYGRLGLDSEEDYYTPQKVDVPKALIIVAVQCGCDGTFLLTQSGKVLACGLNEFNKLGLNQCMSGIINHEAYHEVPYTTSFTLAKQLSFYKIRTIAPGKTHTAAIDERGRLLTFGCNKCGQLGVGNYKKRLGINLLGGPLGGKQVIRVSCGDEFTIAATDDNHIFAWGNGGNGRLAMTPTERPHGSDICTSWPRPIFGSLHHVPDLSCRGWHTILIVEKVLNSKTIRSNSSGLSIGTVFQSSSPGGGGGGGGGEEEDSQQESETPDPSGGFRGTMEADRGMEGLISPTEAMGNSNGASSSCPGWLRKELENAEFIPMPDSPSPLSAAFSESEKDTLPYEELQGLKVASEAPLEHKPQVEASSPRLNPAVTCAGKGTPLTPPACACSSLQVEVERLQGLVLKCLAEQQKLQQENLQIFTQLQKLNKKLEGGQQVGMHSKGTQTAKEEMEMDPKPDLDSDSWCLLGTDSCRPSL
The assay can be described thus: Inhibition of NEK9 at 1 uM in presence of 10 uM ATP by Select Screen kinase assay relative to untreated control. In a few lines: as §2

The target in assay [7] is Serine/threonine-protein kinase MARK2 (Homo sapiens) (UniProt Q7KZI7). The assay can be described thus: Inhibition of MARK2 at 1 uM in presence of 10 uM ATP by Select Screen kinase assay relative to untreated control. In a few lines: as §1
Chain of Serine/threonine-protein kinase MARK2 (Homo sapiens) (Q7KZI7 whole entry): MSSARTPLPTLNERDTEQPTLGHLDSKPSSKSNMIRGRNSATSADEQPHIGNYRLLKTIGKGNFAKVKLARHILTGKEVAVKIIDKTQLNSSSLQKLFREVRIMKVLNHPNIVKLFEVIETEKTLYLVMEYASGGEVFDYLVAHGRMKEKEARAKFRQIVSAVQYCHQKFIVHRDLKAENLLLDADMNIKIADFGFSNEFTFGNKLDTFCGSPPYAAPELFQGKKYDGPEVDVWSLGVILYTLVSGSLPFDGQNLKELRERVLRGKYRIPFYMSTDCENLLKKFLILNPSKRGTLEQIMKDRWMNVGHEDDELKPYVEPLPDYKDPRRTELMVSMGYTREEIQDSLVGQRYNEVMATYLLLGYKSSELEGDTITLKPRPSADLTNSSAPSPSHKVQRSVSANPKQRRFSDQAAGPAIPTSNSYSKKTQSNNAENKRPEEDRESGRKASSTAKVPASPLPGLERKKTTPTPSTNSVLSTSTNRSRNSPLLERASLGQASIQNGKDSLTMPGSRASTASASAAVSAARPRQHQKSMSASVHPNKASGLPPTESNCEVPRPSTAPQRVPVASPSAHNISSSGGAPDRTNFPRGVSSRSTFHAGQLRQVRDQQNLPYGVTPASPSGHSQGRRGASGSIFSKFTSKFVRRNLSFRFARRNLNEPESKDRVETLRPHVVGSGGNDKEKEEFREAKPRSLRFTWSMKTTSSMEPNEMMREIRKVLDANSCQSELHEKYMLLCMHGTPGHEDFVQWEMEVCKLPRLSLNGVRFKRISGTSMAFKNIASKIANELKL
The target of assay [8] is MAP kinase-activated protein kinase 2 (Homo sapiens) (UniProt P49137). Nature of the assay: Inhibition of MAPKAPK2 at 1 uM in presence of 10 uM ATP by Select Screen kinase assay relative to untreated control. In a few lines: as §1
Chain of MAP kinase-activated protein kinase 2 (Homo sapiens) (P49137 whole entry, looked up): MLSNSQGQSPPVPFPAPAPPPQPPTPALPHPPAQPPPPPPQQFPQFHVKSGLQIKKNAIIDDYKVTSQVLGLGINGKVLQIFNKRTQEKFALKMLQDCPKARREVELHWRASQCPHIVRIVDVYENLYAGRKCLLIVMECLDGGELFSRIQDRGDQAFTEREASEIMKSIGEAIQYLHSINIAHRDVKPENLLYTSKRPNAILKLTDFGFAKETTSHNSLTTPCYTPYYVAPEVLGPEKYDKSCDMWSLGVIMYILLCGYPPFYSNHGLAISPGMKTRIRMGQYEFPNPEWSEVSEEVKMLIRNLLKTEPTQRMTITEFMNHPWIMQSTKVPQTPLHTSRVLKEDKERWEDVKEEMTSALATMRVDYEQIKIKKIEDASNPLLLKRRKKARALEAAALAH

Chain of G protein-coupled receptor kinase 4 (Homo sapiens) (P32298 whole entry, looked up): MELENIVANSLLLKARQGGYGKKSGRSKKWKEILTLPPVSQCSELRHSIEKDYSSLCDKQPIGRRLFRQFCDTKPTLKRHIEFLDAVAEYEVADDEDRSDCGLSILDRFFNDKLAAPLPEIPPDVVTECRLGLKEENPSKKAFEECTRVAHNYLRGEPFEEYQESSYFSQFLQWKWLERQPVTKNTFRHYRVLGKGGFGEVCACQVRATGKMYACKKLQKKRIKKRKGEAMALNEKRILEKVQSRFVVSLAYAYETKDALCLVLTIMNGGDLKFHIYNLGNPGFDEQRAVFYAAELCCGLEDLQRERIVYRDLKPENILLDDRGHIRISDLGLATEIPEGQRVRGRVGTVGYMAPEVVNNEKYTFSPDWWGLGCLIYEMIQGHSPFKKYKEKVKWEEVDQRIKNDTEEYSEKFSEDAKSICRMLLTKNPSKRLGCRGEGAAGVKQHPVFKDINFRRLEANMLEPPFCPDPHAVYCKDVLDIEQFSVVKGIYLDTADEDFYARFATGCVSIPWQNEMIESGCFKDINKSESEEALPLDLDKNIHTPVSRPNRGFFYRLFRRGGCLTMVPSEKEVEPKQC
Chain of Tyrosine-protein kinase HCK (Homo sapiens) (P08631 2-526 limits assumed): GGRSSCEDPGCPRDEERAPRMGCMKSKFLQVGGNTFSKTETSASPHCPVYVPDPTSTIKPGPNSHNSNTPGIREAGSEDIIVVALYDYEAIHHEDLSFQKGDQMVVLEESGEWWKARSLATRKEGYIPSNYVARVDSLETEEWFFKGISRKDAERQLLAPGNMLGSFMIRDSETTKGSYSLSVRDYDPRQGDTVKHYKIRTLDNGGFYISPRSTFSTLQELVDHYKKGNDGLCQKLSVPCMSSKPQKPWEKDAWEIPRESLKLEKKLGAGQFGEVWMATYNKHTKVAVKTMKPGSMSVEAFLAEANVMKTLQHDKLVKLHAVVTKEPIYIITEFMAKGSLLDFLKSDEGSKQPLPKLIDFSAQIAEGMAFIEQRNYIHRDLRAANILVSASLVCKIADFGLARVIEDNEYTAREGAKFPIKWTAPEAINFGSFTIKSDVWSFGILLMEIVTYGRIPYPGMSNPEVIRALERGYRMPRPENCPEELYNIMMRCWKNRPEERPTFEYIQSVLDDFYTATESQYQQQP
Chain of Vascular endothelial growth factor receptor 1 (Homo sapiens) (P17948 whole entry): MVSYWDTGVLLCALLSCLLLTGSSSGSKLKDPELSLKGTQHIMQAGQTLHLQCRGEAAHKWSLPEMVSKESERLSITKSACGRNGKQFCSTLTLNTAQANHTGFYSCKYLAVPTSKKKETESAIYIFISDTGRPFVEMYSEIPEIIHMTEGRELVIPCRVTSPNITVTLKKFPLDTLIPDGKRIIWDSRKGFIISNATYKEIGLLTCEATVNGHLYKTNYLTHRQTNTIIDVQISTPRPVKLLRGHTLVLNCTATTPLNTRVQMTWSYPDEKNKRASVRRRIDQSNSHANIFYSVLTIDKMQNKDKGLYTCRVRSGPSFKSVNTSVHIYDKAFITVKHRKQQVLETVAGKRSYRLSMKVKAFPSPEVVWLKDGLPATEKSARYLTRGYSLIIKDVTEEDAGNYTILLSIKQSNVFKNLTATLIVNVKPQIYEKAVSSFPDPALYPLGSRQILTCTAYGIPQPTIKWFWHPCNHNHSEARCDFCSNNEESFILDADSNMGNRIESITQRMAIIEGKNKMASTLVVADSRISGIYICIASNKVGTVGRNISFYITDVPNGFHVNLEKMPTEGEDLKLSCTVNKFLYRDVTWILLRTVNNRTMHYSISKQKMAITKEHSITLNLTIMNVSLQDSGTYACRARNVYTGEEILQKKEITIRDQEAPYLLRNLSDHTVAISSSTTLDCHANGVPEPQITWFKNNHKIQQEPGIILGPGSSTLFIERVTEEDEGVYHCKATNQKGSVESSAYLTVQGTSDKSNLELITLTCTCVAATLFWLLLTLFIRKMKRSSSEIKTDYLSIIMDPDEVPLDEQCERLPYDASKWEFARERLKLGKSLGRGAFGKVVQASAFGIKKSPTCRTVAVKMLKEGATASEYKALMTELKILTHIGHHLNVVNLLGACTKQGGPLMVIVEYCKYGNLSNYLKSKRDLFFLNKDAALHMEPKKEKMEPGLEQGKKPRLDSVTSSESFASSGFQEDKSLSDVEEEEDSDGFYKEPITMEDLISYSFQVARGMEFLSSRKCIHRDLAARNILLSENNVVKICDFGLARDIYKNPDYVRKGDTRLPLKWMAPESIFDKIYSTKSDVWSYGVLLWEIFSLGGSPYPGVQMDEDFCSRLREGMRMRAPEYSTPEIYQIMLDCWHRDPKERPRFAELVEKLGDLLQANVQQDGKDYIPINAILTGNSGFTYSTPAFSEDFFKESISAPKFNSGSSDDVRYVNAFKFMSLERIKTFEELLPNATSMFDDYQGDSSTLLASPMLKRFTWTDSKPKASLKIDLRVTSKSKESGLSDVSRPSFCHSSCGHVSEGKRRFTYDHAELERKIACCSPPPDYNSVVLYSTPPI

As for `COc1ccccc1N1CCN(c2ncnc3[nH]nc(Br)c23)CC1`, the inhibition turned out to be 16% in assay [1]; 10% in assay [2]; 37% in assay [3]; 15% in assay [4]; 20% in assay [5]; 12% in assay [6]. In addition, the inhibition in assay [7] is 26%; in assay [8], -5%.

In the case of `O=C(NCCCNc1nc(Nc2cccc(NC(=O)N3CCCC3)c2)ncc1I)c1cccs1`, the inhibition in assay [1] amounted to 9%; in assay [2], 9%; in assay [3], 42%; in assay [4], 9%; in assay [5], 52%; in assay [6], 88%. For the same molecule, the figures for the inhibition in assay [7] and in assay [8] were 93% and 2%, respectively.

As to `Cc1n[nH]c2ccc(-c3cncc(OC[C@@H](N)Cc4c[nH]c5ccccc45)c3)cc12`, the inhibition was 72% in assay [1]; 3% in assay [2]; 14% in assay [3]; 8% in assay [4]; -2% in assay [5]; 15% in assay [6]. Besides, the inhibition came out at 68% in assay [7] and 3% in assay [8].

Source of the values: ChEMBL document CHEMBL1250448, “Inhibitor hijacking of Akt activation” (Nat Chem Biol, 2009).
